Measurements gathered from unrelated publications.
Compare with care: the assays were run in different laboratories.
Target: Vascular endothelial growth factor receptor 1 (FLT1, Homo sapiens, UniProt P17948)

Compound | observed | technique | concentration | remaining binding [%]
O=C(c1ccc(Nc2ncc(Cl)c(-c3cc4ccccc4s3)n2)cc1)N1CCC(N2CCCC2)CC1 | binding | competition with immobilised ligand | 1 µM | 6.2
CN(C)c1nccc(-c2cnn3ncccc23)n1 | binding | – | 1 µM | 100
c1cncc(-c2cccc(Nc3nccc(NC4CCCCC4)n3)c2)c1 | binding | competition with immobilised ligand | 10 µM | 71
N[C@H]1CCN(c2nccc(-c3cnn4ncccc34)n2)C1 | binding | – | 1 µM | 99
O=C(Nc1cccnn1)N1CCC(=Cc2cccc(Oc3ccc(C(F)(F)F)cn3)c2)CC1 | cell-free assay | competition with immobilised ligand | 1 µM | 100
CCN(CC)CCCCNc1ncc2cc(-c3cc(OC)cc(OC)c3)c(NC(=O)NC(C)(C)C)nc2n1 | cell-free assay | competition with immobilised ligand | 1 µM | 8
COc1cnc(Nc2cccc(S(N)(=O)=O)c2)nc1N1CCN(c2ccccc2)C(=O)C1 | binding | competition with immobilised ligand | 1 µM | 98
C[C@H]1CCN(c2nccc(-c3cnn4ncccc34)n2)C1 | binding | – | 1 µM | 100
COc1cnc(Nc2cccc(S(N)(=O)=O)c2)nc1N1CCN(c2ccccc2)CC1 | binding | competition with immobilised ligand | 1 µM | 97
CCC(=O)N[C@H]1CC[C@@H](C(=O)N(C)c2ccc(-c3nc4ccccc4o3)cc2)C1 | cell-free assay | competition with immobilised ligand | 1 µM | 98
O=C(NCC1CCOCC1)c1n[nH]cc1NC(=O)c1c(F)cccc1F | binding | competition with immobilised ligand | 1 µM | 90
CC1=C(C#N)[C@@H](c2ccc3[nH]nc(C)c3c2)C(C#N)=C(c2ccc(Cl)cc2)N1 | cell-free assay | competition with immobilised ligand | 1 µM | 100
O=C(c1ccc(Nc2ncc(Cl)c(-c3ccc(Cl)s3)n2)cc1)N1CCC(N2CCCC2)CC1 | binding | competition with immobilised ligand | 1 µM | 1.2
CN(C(=O)c1ccccc1)c1cc(N(C)c2ccc3c(c2)CCc2ccc(C(=O)NCCN4CCOCC4)cc2C3=O)ccc1F | cell-free assay | competition with immobilised ligand | 1 µM | 85
C[C@@H](c1ccc(-n2cnc3c(N)ncnc32)cc1)N1CCc2nn(C)c(Cc3ccccc3)c2C1=O | binding | competition with immobilised ligand | 0.1 µM | 81
CN(CCCC(F)(F)F)c1nccc(-c2cnn3ncccc23)n1 | binding | – | 1 µM | 100
Cc1nc(N2CC[C@@H](O)C2)ncc1-c1cc(C(F)(F)F)cc2[nH]ncc12 | cell-free assay | competition with immobilised ligand | 1 µM | 100
CN(c1nccc(-c2cnn3ncccc23)n1)C1CC1 | binding | – | 1 µM | 100
CN([C@@H]1CCc2c(CC(=O)O)c3cc(S(C)(=O)=O)ccc3n2C1)S(=O)(=O)c1ccc(F)cc1 | cell-free assay | competition with immobilised ligand | 1 µM | 88
c1cnn2ncc(-c3ccnc(N4CCC45COC5)n3)c2c1 | binding | – | 1 µM | 87
CCOC(=O)c1cc2cc(-c3cc(C(=O)NCc4ccc(C(=O)O)cc4)nn3C)ccc2[nH]1 | cell-free assay | competition with immobilised ligand | 0.1 µM | 97
O=C(c1ccc(Nc2nccc(-c3cc4ccccc4s3)n2)cc1)N1CCC(N2CCCC2)CC1 | binding | competition with immobilised ligand | 1 µM | 46
